Values after ≈ are worked out from the molar mass of the structure shown. Active and inactive are the calls of the source. The calls are words filed in the database; no cut-off is given here.
How the values were obtained:
Klebsiella pneumoniae = test: Antibacterial activity against Klebsiella pneumoniae assessed as growth inhibition after 18 to 24 hrs; type: functional
Summary of the method: (§1)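 Clinical isolates from a regional epidemiology institute. Broth microdilution: inoculum 5 × 10⁵ CFU/ml in Müller-Hinton broth (pH 7.3) with serial concentrations of salts, incubated at 35 °C for 18–24 h. MIC taken as lowest concentration with no detectable bacterial growth.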

Staphylococcus aureus [1] = test: Antibacterial activity against Staphylococcus aureus assessed as growth inhibition after 18 to 24 hrs; type: functional; summary of the method: as §1
[2] = tested on: Staphylococcus epidermidis; test: Antibacterial activity against Staphylococcus epidermidis assessed as growth inhibition after 18 to 24 hrs; type: functional; summary of the method: as §1
Proteus = test: Antibacterial activity against Proteus spp. assessed as growth inhibition after 18 to 24 hrs; type: functional; summary of the method: as §1
Staphylococcus aureus [3] = test: Antibacterial activity against Staphylococcus aureus 25923 assessed as increase in hydrodynamic diameter of plasmid DNA at 0.1 mg/ml after 1 hr by light scatterning method (reference value: 360.7 +/- 18 nm); type: functional
[4] = Cytotoxicity against human skin fibroblasts after 72 hrs by MTT assay; parameters: species or system Skin fibroblast
Summary of the method: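 Human skin fibroblasts seeded at 3000 cells/well, attached overnight, then exposed to salt solutions (1 µg/ml–1 mg/ml) for 72 h at 37 °C, 5% CO₂. Cells washed with fresh medium and subjected to MTT assay; reduced product read at 550 nm. CC50 derived.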

Staphylococcus aureus [5] = test: Antibacterial activity against Staphylococcus aureus 25923 assessed as increase in hydrodynamic diameter of plasmid DNA at 0.01 mg/ml after 1 hr by light scatterning method (reference value: 360.7 +/- 18 nm); type: functional
Staphylococcus aureus [6] = test: Antibacterial activity against Staphylococcus aureus 25923 assessed as partial DNA fragmentation at 0.01 to 10 mg/ml after 1 hr by agarose gel electrophoresis method
Staphylococcus aureus [7] = test: Antibacterial activity against Staphylococcus aureus 25923 assessed as DNA migration out of cells at 10 ug/ml after 1 hr by SYBR green staining-based fluorescent microscopic analysis; type: functional, organism-based
Summary of the method: (§2)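 S. aureus 25923 pre-grown on blood agar at 37 °C, cultured overnight in Müller-Hinton broth (pH 7.3), pelleted and resuspended in PBS. After treatment, cells centrifuged 3000 g 15 min, washed twice in PBS, embedded in agarose microgels, lysed, stained with SYBR Green I and imaged by fluorescence microscopy.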

Staphylococcus aureus [8] = test: Antibacterial activity against Staphylococcus aureus 25923 assessed as decrease in zeta potential of plasmid DNA at 0.01 mg/ml after 1 hr by light scatterning method (reference value: -50.7 +/- 1 mV); type: functional
Staphylococcus aureus [9] = test: Antibacterial activity against Staphylococcus aureus 25923 assessed as increase in polydispersity index of plasmid DNA at 0.01 mg/ml after 1 hr by light scatterning method (reference value: 0.425 no unit); type: functional
Staphylococcus aureus [10] = test: Antibacterial activity against Staphylococcus aureus 25923 assessed as decrease in zeta potential of plasmid DNA at 0.1 mg/ml after 1 hr by light scatterning method (reference value: -50.7 +/- 1 mV); type: functional
Staphylococcus aureus [11] = test: Antibacterial activity against Staphylococcus aureus 25923 assessed as increase in polydispersity index of plasmid DNA at 0.1 mg/ml after 1 hr by light scatterning method (reference value: 0.425 no unit); type: functional
Staphylococcus aureus [12] = test: Antibacterial activity against Staphylococcus aureus 25923 assessed as DNA fragmentation at 10 ug/ml after 1 hr by SYBR green staining-based fluorescent microscopic analysis; type: functional, organism-based; summary of the method: as §2

SMILES	MIC (Klebsiella pneumoniae) [µg/mL]	MIC (Staphylococcus aureus [1]) [µg/mL]	MIC [2] [µg/mL]	MIC (Proteus) [µg/mL]	also measured
CN[C@H](CC(C)C)C(=O)N[C@H]1C(=O)N[C@@H](CC(N)=O)C(=O)N[C@H]2C(=O)N[C@H]3C(=O)N[C@H](C(=O)N[C@H](C(=O)O)c4cc(O)cc(O)c4-c4cc3ccc4O)[C@H](O)c3ccc(c(Cl)c3)Oc3cc2cc(c3O[C@@H]2O[C@H](CO)[C@@H](O)[C@H](O)[C@H]2O[C@H]2C[C@](C)(N)[C@H](O)[C@H](C)O2)Oc2ccc(cc2Cl)[C@H]1O [VANCOMYCIN]	> 1000	2.5 (≈ 1.73 µM)	2.5 (≈ 1.73 µM)	> 1000	–
Cc1ncc(C[P+](c2ccccc2)(c2ccccc2)c2ccccc2)c2c1OC(C)(C)OC2.[Cl-]	> 1000	1000	1000	> 1000	–
CC(=O)Oc1c(C)nc(C[P+](c2ccccc2)(c2ccccc2)c2ccccc2)c2c1COC(C)(C)OC2.[Cl-]	> 1000	100	100	> 1000	–
Cl.OCc1nc(C[P+](c2ccccc2)(c2ccccc2)c2ccccc2)c(O)c(CO)c1CO.[Cl-]	> 1000	> 1000	> 1000	> 1000	–
CC1(C)OCc2c(CO)c(CO)nc(C[P+](c3ccccc3)(c3ccccc3)c3ccccc3)c2O1.[Cl-]	> 1000	> 1000	> 1000	> 1000	–
Cc1ncc(C[P+](c2ccccc2)(c2ccccc2)c2ccccc2)c(CO)c1O.Cl.[Cl-]	> 1000	1000	1000	> 1000	–
Cc1nc(C[P+](c2ccccc2)(c2ccccc2)c2ccccc2)c(CO)c(CO)c1O.Cl.[Cl-]	> 1000	1000	1000	> 1000	–
Cc1nc(CO)c(C[P+](c2ccccc2)(c2ccccc2)c2ccccc2)c(CO)c1O.Cl.[Cl-]	> 1000	1000	1000	> 1000	–

Now from value to compound, other results behind:

MIC (Klebsiella pneumoniae) [µg/mL]	MIC (Staphylococcus aureus [1]) [µg/mL]	MIC [2] [µg/mL]	MIC (Proteus) [µg/mL]	SMILES	also measured
> 1000	50	50	> 1000	CC1(C)OCc2c(C[P+](c3ccccc3)(c3ccccc3)c3ccccc3)c(C[P+](c3ccccc3)(c3ccccc3)c3ccccc3)nc(C[P+](c3ccccc3)(c3ccccc3)c3ccccc3)c2O1.[Cl-].[Cl-].[Cl-]	–
> 1000	250	250	> 1000	Cl.OCc1c(C[P+](c2ccccc2)(c2ccccc2)c2ccccc2)cnc(C[P+](c2ccccc2)(c2ccccc2)c2ccccc2)c1O.[Cl-].[Cl-]	–
> 1000	5	5	> 1000	Cc1nc(C[P+](c2ccccc2)(c2ccccc2)c2ccccc2)c(C[P+](c2ccccc2)(c2ccccc2)c2ccccc2)c2c1OC(C)(C)OC2.[Cl-].[Cl-]	Activity (Staphylococcus aureus [3]): 452.3 nm; CC50 at 72 h [4]: 160 µg/mL; Activity (Staphylococcus aureus [5]): 500.9 nm; Activity (Staphylococcus aureus [6]): Active; Activity (Staphylococcus aureus [7]): Active; Activity (Staphylococcus aureus [8]): -46.6 mV; Activity (Staphylococcus aureus [9]): 0.717; Activity (Staphylococcus aureus [10]): -35.2 mV; Activity (Staphylococcus aureus [11]): 0.844; Activity (Staphylococcus aureus [12]): Active
> 1000	1000	1000	> 1000	Cc1nc(C[P+](c2ccccc2)(c2ccccc2)c2ccccc2)c(C[P+](c2ccccc2)(c2ccccc2)c2ccccc2)c(CO)c1O	–
> 1000	62.5	50	> 1000	CC1(C)OCc2c(C[P+](c3ccccc3)(c3ccccc3)c3ccccc3)cnc(C[P+](c3ccccc3)(c3ccccc3)c3ccccc3)c2O1.[Cl-].[Cl-]	–
> 1000	500	500	> 1000	Cl.OCc1c(O)c(C[P+](c2ccccc2)(c2ccccc2)c2ccccc2)nc(C[P+](c2ccccc2)(c2ccccc2)c2ccccc2)c1C[P+](c1ccccc1)(c1ccccc1)c1ccccc1.[Cl-].[Cl-].[Cl-]	–

— ChEMBL document CHEMBL2396649, “Synthesis and antibacterial activity of novel phosphonium salts on the basis of pyridoxine” (Bioorg Med Chem, 2013)
